Calls of active or inactive are those of the source. The rule behind the calls is not given here.

Experimental findings from ChEMBL document CHEMBL1152818, “Structural bioinformatics-based design of selective, irreversible kinase inhibitors” (Science, 2005) are described below.

Test [1] relates to Ribosomal protein S6 kinase alpha-3 (Homo sapiens), P51812 [C436V]. Kind of test: Binding affinity to RSK2 C436V mutant at 1 uM preincubated for 1 hr by denaturing gel electrophoresis and Western blot. In short, it runs like this: (§1)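 His6-tagged RSK2 C-terminal kinase domains (WT or mutant) exposed to 1 μM biotin-fmk for 1 hour in the presence of His6-ERK2. Proteins resolved by SDS-PAGE. Western blot probed with streptavidin-HRP for covalent label and anti-His6 for total protein.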
Sequence of Ribosomal protein S6 kinase alpha-3 (Homo sapiens), P51812 [C436V] (P51812 whole entry C436V, the tested form may be a part): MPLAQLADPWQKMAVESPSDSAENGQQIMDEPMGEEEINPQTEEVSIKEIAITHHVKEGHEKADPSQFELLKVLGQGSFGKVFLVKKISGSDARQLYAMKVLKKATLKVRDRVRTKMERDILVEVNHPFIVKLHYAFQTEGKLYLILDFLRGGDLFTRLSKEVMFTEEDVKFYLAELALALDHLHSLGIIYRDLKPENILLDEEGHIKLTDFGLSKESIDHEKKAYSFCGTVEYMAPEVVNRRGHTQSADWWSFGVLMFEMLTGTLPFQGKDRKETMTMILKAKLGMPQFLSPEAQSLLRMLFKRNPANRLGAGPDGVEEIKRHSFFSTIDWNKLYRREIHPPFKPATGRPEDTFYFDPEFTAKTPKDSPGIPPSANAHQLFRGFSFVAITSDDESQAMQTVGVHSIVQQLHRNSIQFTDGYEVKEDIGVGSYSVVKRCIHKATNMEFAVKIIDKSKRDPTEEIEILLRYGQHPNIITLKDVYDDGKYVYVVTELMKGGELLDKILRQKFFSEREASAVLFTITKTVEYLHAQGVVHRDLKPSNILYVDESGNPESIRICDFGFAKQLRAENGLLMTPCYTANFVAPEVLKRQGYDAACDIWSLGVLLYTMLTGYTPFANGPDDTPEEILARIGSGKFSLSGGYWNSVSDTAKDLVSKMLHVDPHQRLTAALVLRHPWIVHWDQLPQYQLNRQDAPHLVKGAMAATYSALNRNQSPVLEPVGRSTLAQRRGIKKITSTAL
A general note: Immunoblotting shows a protein as a band on a membrane.

Test [2] concerns the target T1, Ribosomal protein S6 kinase alpha-3 (Homo sapiens, UniProt P51812). Kind of test: Binding affinity to RSK2 in HEK293 cells assessed as protein labeling at 1 µM preincubated for 1 hr by enhanced chemiluminescence detection.
Test [3] concerns the target T1, Ribosomal protein S6 kinase alpha-3. Kind of test: Binding affinity to RSK2 in HEK293 cells assessed as protein labeling at 1 µM preincubated for 1 hr by immunodepletion method.
For test [4], the system named is Ribosomal protein S6 kinase alpha-3 (Homo sapiens), P51812 [T493M]. Kind of test: Binding affinity to RSK2 T493M mutant at 1 uM preincubated for 1 hr by denaturing gel electrophoresis and Western blot. In short, it runs like this:
as §1

Test [5] has as its target Ribosomal protein S6 kinase alpha-1 (Homo sapiens) (UniProt Q15418). Kind of test: Binding affinity to RSK1 in HEK293 cells assessed as protein labeling at 1 µM preincubated for 1 hr by enhanced chemiluminescence detection.
Test [6] deals with T1, Ribosomal protein S6 kinase alpha-3. Kind of test: Binding affinity to wild type RSK2 at 1 uM preincubated for 1 hr by denaturing gel electrophoresis and Western blot. In short, it runs like this: as §1
In test [7] the target is Ribosomal protein S6 kinase alpha-1 (Homo sapiens) (UniProt Q15418). Kind of test: Binding affinity to RSK1 in HEK293 cells assessed as protein labeling at 1 µM preincubated for 1 hr by immunodepletion method.
Sequence of Ribosomal protein S6 kinase alpha-1 (Homo sapiens) (Q15418 whole entry): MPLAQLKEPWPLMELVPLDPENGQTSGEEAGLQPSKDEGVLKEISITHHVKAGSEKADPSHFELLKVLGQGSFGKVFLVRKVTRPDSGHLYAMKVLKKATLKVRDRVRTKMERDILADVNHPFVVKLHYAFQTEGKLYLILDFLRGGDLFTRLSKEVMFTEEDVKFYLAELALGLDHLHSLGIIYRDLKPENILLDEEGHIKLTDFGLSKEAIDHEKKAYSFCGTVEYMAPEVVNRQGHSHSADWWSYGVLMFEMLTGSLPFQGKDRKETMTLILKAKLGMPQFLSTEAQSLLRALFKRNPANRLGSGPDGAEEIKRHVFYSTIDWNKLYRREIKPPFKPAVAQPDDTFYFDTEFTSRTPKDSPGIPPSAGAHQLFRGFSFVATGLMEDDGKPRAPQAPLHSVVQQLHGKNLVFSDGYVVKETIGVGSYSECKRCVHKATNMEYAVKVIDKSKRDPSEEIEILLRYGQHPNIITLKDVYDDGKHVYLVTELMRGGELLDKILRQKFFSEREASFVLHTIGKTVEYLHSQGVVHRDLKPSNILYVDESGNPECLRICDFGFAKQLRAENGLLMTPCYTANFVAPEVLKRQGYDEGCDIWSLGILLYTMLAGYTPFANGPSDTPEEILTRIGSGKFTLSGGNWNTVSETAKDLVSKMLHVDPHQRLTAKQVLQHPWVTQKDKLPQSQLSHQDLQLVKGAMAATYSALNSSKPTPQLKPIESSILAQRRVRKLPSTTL
Test [8] has as its system NIH3T3. Kind of test: Inhibition of PMA-stimulated histone H3 phosphorylation in mouse NIH-3T3 cells at 10 uM by SDS page and Western blot. In kind it is functional, cell-based.
Test [9] has as its target Ribosomal protein S6 kinase alpha-5 (Homo sapiens) (UniProt O75582). Kind of test: Inhibition of MSK1-mediated histone H3 Ser10 phosphorylation expressed in serum starved african green monkey COS7 cells by Western blot. Type of test: cell-based. As to conditions: COS-7. In short, it runs like this:
(§2)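 COS-7 cells transfected with HA-tagged WT or M498T MSK1. Lysed in Laemmli buffer. Western blots probed for phospho-Ser386 RSK (MSK1 autophosphorylation), HA epitope and phospho-Ser10 histone H3.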

In test [10] the target is Tyrosine-protein kinase Fyn (Homo sapiens, UniProt P06241, V285C). Kind of test: Inhibition of FYN Val285Cys mutant expressed in Escherichia coli.
Sequence of Tyrosine-protein kinase Fyn (P06241 2-537 V285C limits assumed): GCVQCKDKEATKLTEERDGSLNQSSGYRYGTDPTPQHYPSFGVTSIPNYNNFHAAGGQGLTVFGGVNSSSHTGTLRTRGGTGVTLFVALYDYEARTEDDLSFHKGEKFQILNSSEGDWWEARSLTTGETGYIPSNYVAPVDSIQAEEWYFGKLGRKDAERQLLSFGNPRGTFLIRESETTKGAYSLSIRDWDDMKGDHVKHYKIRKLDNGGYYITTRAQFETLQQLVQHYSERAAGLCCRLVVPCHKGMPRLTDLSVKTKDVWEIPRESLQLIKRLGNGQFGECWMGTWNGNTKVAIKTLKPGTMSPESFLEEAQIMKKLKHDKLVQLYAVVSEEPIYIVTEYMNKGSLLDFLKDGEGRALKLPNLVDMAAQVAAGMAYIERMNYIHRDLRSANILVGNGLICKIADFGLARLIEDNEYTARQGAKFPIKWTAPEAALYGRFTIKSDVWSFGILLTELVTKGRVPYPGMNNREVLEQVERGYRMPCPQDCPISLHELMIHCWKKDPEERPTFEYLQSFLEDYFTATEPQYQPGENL
Test [11] concerns COS-7. Kind of test: Inhibition of EGF-stimulated ERK2 phosphorylation in serum starved african green monkey COS7 cells at 10 µM by Western blot. The note with it: Chlorocebus aethiops.
For test [12], the system named is COS-7. Kind of test: Inhibition of EGF-stimulated ERK1 phosphorylation in serum starved african green monkey COS7 cells at 10 µM by Western blot. As to conditions: Chlorocebus aethiops.
The nature of test [13]: Inhibition of EGF-stimulated RSK2 Ser386 autophosphorylation in serum starved african green monkey COS7 cells by immunoprecipitation and Western blot. In kind it is cell-based, Chlorocebus aethiops. As to conditions: cos-7. In short, it runs like this:
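COS-7 cells serum-deprived 20 h, exposed to a range of inhibitor concentrations, then stimulated with EGF (1 ng/mL) for 10 min. Endogenous RSK2 immunoprecipitated and blotted for phospho-Ser386 and total RSK2. EC50 taken from the concentration series.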

Test [14] relates to Ribosomal protein S6 kinase alpha-5 (Homo sapiens), O75582 [M498T]. Kind of test: Inhibition of MSK1 M498T mutant phosphorylation expressed in serum starved african green monkey COS7 cells by Western blot. As to conditions: COS-7. In kind it is cell-based. In short, it runs like this: as §2
Sequence of Ribosomal protein S6 kinase alpha-5 (Homo sapiens), O75582 [M498T] (O75582 whole entry M498T): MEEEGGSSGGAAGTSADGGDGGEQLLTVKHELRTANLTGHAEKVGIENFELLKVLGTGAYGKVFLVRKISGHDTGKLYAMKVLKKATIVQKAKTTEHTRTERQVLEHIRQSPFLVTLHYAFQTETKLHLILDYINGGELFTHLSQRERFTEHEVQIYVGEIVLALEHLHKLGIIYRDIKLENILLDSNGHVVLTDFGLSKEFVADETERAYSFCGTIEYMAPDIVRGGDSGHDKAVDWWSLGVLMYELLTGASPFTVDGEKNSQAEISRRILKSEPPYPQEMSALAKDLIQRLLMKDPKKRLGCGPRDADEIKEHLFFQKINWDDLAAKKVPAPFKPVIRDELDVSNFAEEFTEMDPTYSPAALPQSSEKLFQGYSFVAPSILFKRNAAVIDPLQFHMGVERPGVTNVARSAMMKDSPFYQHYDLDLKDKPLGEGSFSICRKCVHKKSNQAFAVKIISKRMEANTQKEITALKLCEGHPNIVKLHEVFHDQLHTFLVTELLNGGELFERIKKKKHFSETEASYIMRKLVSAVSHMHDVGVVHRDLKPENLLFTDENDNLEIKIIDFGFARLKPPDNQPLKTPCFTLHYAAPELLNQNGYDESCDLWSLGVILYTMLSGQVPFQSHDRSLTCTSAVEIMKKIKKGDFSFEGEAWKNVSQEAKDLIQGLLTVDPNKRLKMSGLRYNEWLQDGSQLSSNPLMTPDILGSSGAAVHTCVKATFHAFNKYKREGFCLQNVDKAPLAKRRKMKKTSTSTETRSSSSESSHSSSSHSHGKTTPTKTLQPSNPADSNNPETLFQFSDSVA
Test [15] concerns NIH3T3. Kind of test: Reversion of Rous sarcoma virus wild type V-src-dependent cell morphology in mouse NIH-3T3 cells assessed as cells acquiring actin stress fibres at 1 uM after 16 hrs by phalloidin-FITC and DAPI staining. In kind it is cell-based.
Test [16] relates to Tyrosine-protein kinase transforming protein Src (Avian leukosis virus RSA (RSV-SRA) (Rous sarcoma virus (strainSchmidt-Ruppin A))), P00524 [V281C]. Kind of test: Reversion of Rous sarcoma virus V-src V281C mutant-dependent cell morphology in mouse NIH-3T3 cells assessed as cells acquiring actin stress fibres at 1 uM after 16 hrs by phalloidin-FITC and DAPI staining. In kind it is cell-based. The note with it: NIH3T3.

Test [17] has the same test system. Kind of test: Inhibition of Rous sarcoma virus V-src V281C mutant expressed in mouse NIH-3T3 cells assessed as reduction in steady-state phosphotyrosine level preincubated for 1 hr by Western blot. The note with it: NIH3T3. In kind it is cell-based.
Test [18] concerns NIH3T3. Kind of test: Inhibition of Rous sarcoma virus wild type V-src expressed in mouse NIH-3T3 cells assessed as reduction in steady-state phosphotyrosine level preincubated for 1 hr by Western blot. Type of test: cell-based.
Test [19] concerns the target T1, Ribosomal protein S6 kinase alpha-3. Kind of test: Inhibition of RSK2 C-terminal kinase domain expressed in Escherichia coli preincubated for 30 mins. In short, it runs like this: (§3)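 His6-tagged RSK2 CTDs (WT or mutant) expressed in E. coli, activated with bacterially expressed His6-ERK2 plus ATP. Enzyme at 1 nM pretreated with inhibitor for 30 min, then assayed with 0.1 mM ATP and 0.1 mM "CTD-tide" peptide substrate.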

Test [20] has as its target Ribosomal protein S6 kinase alpha-3 (Homo sapiens, UniProt P51812, T493M). Kind of test: Inhibition of RSK2 C-terminal kinase domain T493M mutant expressed in Escherichia coli preincubated for 30 mins. In short, it runs like this:
as §3

Test [21] concerns the target Ribosomal protein S6 kinase alpha-3 (Homo sapiens, UniProt P51812, C436V). Kind of test: Inhibition of RSK2 C-terminal kinase domain C436V mutant expressed in Escherichia coli preincubated for 30 mins. In short, it runs like this:
as §3

T1 sequence (P51812 whole entry): as the sequence (P51812 whole entry C436V, the tested form may be a part) above, with V436C counted along it
Sequence of Ribosomal protein S6 kinase alpha-3 (Homo sapiens, UniProt P51812, C436V) (P51812 whole entry C436V, the tested form may be a part): as the sequence (P51812 whole entry C436V, the tested form may be a part) above
Sequence of Ribosomal protein S6 kinase alpha-3 (Homo sapiens, UniProt P51812, T493M) (P51812 whole entry T493M, the tested form may be a part): as the sequence (P51812 whole entry C436V, the tested form may be a part) above, with V436C, T493M counted along it
Sequence of Ribosomal protein S6 kinase alpha-3 (Homo sapiens), P51812 [T493M] (P51812 whole entry T493M): as the sequence (P51812 whole entry C436V, the tested form may be a part) above, with V436C, T493M counted along it
Sequence of Ribosomal protein S6 kinase alpha-5 (Homo sapiens) (O75582 whole entry, looked up): as the sequence (O75582 whole entry M498T) above, with T498M counted along it

As for `Cc1ccc(-c2c(C(=O)CF)n(CCCOC(=O)NCCCCNC(=O)CCCC[C@@H]3SC[C@H]4NC(=O)N[C@@H]34)c3ncnc(N)c23)cc1`, the result in test [1] and in test [4] was inactive. Also, the outcome in test [2], in test [3], in test [5], in [6] and in test [7] was Active.
Consider `Cc1ccc(-c2c(C(=O)CF)n(CCCO)c3ncnc(N)c23)cc1`, for which the outcome (in the test with NIH3T3 [8]; in test [9]; with COS-7 [11]; in the test on COS-7 [12]) was inactive. This molecule came in with an IC50 in [10] of 1 nM. This molecule registered an EC50 in [13] of 200 nM. Moreover, in test [14], the outcome was Active.
As for `Cc1ccc(-c2c(C(=O)CCl)n(CCCO)c3ncnc(N)c23)cc1`, the Activity stood at 75% with NIH3T3 [15] and 2% in test [16]. In [10], this molecule came in with an IC50 of 100 nM. The result in test [17] was Active. Further, the outcome with NIH3T3 [18] was inactive.
Consider `Cc1ccc(-c2cn(CCCO)c3ncnc(N)c23)cc1`, for which the IC50 is 1200 nM in test [19], above 30000 nM in test [20] and 430 nM in [21].

The IC50 is the concentration at which inhibition is half-maximal. Usually EC50 stands for the midpoint of the concentration-response curve.
